Bioassay records deposited in PubChem by several laboratories.
Neddylation inh – inhibitors of cullin neddylation, primary screen, biochemical, TR-FRET, uHTS, NAE and Ubc12. 360,000 compounds, 0.58% hits. calls only at 25 µM. AID 651699, 2012; in the data active means inhibition above about 36%
Target sequence (P61081 whole entry, looked up): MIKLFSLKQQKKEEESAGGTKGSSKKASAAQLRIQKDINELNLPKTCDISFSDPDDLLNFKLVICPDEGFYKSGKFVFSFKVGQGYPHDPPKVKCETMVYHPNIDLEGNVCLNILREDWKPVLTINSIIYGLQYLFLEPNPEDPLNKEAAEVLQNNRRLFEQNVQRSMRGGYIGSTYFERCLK
Target sequence (Q13564 whole entry, looked up): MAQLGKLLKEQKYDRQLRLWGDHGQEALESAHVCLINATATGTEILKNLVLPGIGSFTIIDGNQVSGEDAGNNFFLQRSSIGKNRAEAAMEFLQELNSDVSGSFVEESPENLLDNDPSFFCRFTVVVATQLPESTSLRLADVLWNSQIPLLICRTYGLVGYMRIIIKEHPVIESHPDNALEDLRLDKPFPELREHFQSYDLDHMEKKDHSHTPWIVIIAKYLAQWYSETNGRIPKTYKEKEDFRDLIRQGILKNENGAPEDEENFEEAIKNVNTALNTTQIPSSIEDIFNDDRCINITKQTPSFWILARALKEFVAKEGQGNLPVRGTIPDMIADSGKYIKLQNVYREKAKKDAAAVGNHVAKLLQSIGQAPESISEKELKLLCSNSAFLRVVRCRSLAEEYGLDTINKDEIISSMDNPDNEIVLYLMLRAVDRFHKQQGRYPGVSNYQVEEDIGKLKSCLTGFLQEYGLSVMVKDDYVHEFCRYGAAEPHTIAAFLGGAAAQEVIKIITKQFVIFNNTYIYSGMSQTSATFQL
VIM-2 inhibitor – VIM-2 metallo-beta-lactamase inhibitors, primary screen, biochemical, epi-absorbance readout, Pseudomonas aeruginosa enzyme | 290,000 compounds, 0.89% hits | purified VIM-2, nitrocefin hydrolysis, epi-absorbance fluorescence | AID 1527, 2009 | inhibition, % at 5.6 µM;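 active means inhibition above the mean of all tested compounds plus 3 SD, cutoff set per screening run, cut at about 7.5% in these data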;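 further: red hydrolysis product quenches plate fluorescence so inhibitors raise well fluorescence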
PolyA inhibitor – polyadenylation inhibitors in yeast reporter cells, primary screen, luminescence, S. cerevisiae | S. cerevisiae SKY197-pL101 polyadenylation reporter, beta-gal luminescence; efflux-impaired pdr1/pdr3 knockout yeast; score 100 = 6 SD above DMSO | activity score, % at 12 µM | 300,000 compounds, 0.02% hits;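 active means lowest replicate activity score at least 50, where 100 means six control SD above control mean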;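 further: yeast exposed to compound for 9 h at 30 °C; higher score means more reporter readthrough which indicates perturbed polyadenylation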
procasp3 activ – activators of human procaspase-3 D3A mutant, primary screen, biochemical, absorbance, PC-3 D3A mutant, single concentration; 330,000 compounds, 0.11% hits; AID 463141, 2010; activation, % at 8.5 µM; Caspase-3 (Homo sapiens), P42574; recombinant procaspase-3 D3A, Ac-DEVD-pNA absorbance 405 nm;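 active means activation above the mean of all tested compounds plus 3 SD, cut at about 21% in these data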
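System: Procaspase-3 D3A mutant. Medium: Zinc-free 300 mM NaCl, 50 mM HEPES, 0.01% Triton X-100. Schedule: 1 h preincubation plus 2 h reaction at 25 °C. Measured by: 405 nm absorbance of p-nitroaniline, reads at 0 and 120 min. Read-out: percent activation relative to control range.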
proCasp7 act – procaspase-7 activators, primary screen, counter-screen for procaspase-3 activator project, biochemical, absorbance, HTS, human; Caspase-7 (Homo sapiens), P55210; recombinant procaspase-7, Ac-DEVD-pNA absorbance 405 nm; D23A/D198A/D206A triple mutant, cannot self-cleave; scale: DMSO 0, 5 µM enzyme 100; activation, % at 8.5 µM; 330,000 compounds, 0.093% hits; AID 463210, 2010;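 active means percent activation above the screen-wide mean plus 3 SD, cut at about 25% in these data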
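Test system: Procaspase-7 triple mutant (PC-7 D3A). Also added: Ac-DEVD-pNA substrate, 400 µM as added. Schedule: 1 h enzyme–compound preincubation and 2 h substrate reaction, both 25 °C. Signal: p-Nitroaniline absorbance at 405 nm, read at 0 and 120 min. Control set: low DMSO alone, high DMSO plus 5 µM PC-7.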
IMP-1 inhibitor – IMP-1 metallo-beta-lactamase inhibitors, primary screen, biochemical, epi-absorbance readout, Pseudomonas aeruginosa enzyme; metallo-beta-lactamase IMP-1 (Pseudomonas aeruginosa); purified IMP-1, nitrocefin hydrolysis, epi-absorbance fluorescence; inhibition, % at 5.6 µM; 290,000 compounds, 0.45% hits; AID 1556, 2009;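 active means inhibition above the mean plus 3 SD of all compounds in the same screening run, cut at about 4.5% in these data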
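assay system = purified recombinant IMP-1 metallo-beta-lactamase enzyme | schedule = 15 min preincubation plus 25 min reaction at 25 °C | signal = Epi-absorbance fluorescence, 480 nm excitation, 530 nm emission | read-out basis = percent inhibition from optical density relative to buffer-blank wells | controls = IMP-1 with DMSO as 0%, enzyme-free DMSO as 100%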
Of the large screens only hits and unclear results are named; the others gave an inactive call. Shown are actives, neighbours in structure and some others; about 1.7% of the full set was active somewhere.

Cc1cccc(Oc2ncnc3oc(-c4ccccc4)cc23)c1C	none
CCN(CC)CCSc1nnc2c3ccccc3n(CCc3ccccc3)c2n1	VIM-2 inhibitor 11.4
NC(=O)c1nsc(C(=O)N(c2ccc(F)cc2)C(C(=O)NCC2CCCO2)c2ccc3ncccc3c2)c1N (stereo unspecified)	none (not shown: Neddylation inh)
Cc1cc(C)cc(N2C(=O)CC(Sc3nnnn3-c3ccccc3)C2=O)c1 (stereo unspecified)	IMP-1 inhibitor 7.2
CN(CCCNC(=O)c1cccc(N2CCCC2=O)c1)c1ccccc1	none
COc1ccc(-c2csc(NC(=O)Cc3cccc4ccccc34)c2C(=O)O)cc1	IMP-1 inhibitor 7.7 (no result: procasp3 activ, proCasp7 act)
Cc1cc(=O)oc2cc(NC(=O)C(C)N3C(=O)C4CCCCC4C3=O)ccc12 (stereo unspecified)	Neddylation inh active (no result: VIM-2 inhibitor, PolyA inhibitor, IMP-1 inhibitor)
c1ccc(-c2nc3ccccc3[nH]2)cc1	none
COCC(=O)NCCc1ccc(S(N)(=O)=O)cc1	none
O=C(O)C1C2C=CC(C2)C1C(=O)Nc1ccccc1Br (stereo unspecified)	IMP-1 inhibitor 32
CCc1c(C)c(C#N)c2nc3ccccc3n2c1NCC1CCCO1 (stereo unspecified)	VIM-2 inhibitor 7.8 (not shown: Neddylation inh)
Cc1ccc[n+](/C(C(=S)NCc2ccco2)=C(/[O-])c2ccccc2Cl)c1	IMP-1 inhibitor 5.6
CCCNC(=O)C1(C)CCCN(Cc2cccc(C#N)c2)C1 (stereo unspecified)	none (no result: VIM-2 inhibitor, PolyA inhibitor, procasp3 activ, proCasp7 act, IMP-1 inhibitor)
COc1ccc(CNC(=O)c2cc3c(=O)n4ccccc4nc3n(Cc3ccco3)c2=N)cc1	none (no result: Neddylation inh, PolyA inhibitor, procasp3 activ, proCasp7 act)
COc1ccc(N=C2SC(CC(=O)Nc3ccccc3F)C(=O)N2Cc2ccco2)cc1 (stereo unspecified)	none
COc1ccc(Cl)cc1NC(=O)CN(C)CC(=O)Nc1ccccc1-c1ccccc1	none
CC(C)C(=O)Nc1nnc(CSCc2ccccc2F)s1	VIM-2 inhibitor 10
Cc1c(OCC(=O)N[C@H](C(=O)O)c2ccccc2)ccc2c3c(c(=O)oc12)CCCC3	VIM-2 inhibitor 12 (not shown: Neddylation inh)
COc1cc(/C=C2\SC(=S)N(C(C(=O)O)c3ccccc3)C2=O)ccc1O (stereo unspecified)	none
CCOc1ccc(-c2nnc(-c3cccnc3)o2)cc1OCC	VIM-2 inhibitor 11.3
CCN(CC)S(=O)(=O)c1cccc(C(=O)N/N=C2\CCCC(=O)C2)c1	IMP-1 inhibitor 5.8
Cc1cc(NC(=O)c2c(-c3c(F)cccc3Cl)noc2C)no1	none
Cc1cc(C)n2c(=S)[nH]nc2n1	VIM-2 inhibitor 11
COc1ccc(S(=O)(=O)N(Cc2ccccc2)c2ccccc2C(=O)Nc2ccccc2C(=O)NCc2ccco2)cc1	none
O=C1c2cccc3cccc(c23)C(=O)N1CCN1CCN(C(=S)Nc2ccccc2)CC1	VIM-2 inhibitor 7.8
CC1CCN(S(=O)(=O)c2cn(CC(=O)Nc3ccc(OC(F)(F)F)cc3)cn2)CC1	IMP-1 inhibitor 8.8
Cc1cc(C)n2cnnc2n1	none
COc1ccc(OC)c2[nH]c(=O)c(CCNC(C)=O)cc12	none
CCN1CCN(Cc2c(O)ccc3c2O/C(=C\c2ccc(C)cc2)C3=O)CC1	VIM-2 inhibitor 8.8
O=S(=O)(NCCSc1ccccc1)c1cccs1	none
S=c1[nH]c2ccccc2n2cccc12	VIM-2 inhibitor 8.7
NC(=O)c1ccc(NC(=O)CCC(=O)c2cccs2)cc1	IMP-1 inhibitor 5.0
NCCCn1c(C(=O)c2cc(Cl)c(N)c(Cl)c2)c2ccccc2[n+]1[O-]	none (no result: VIM-2 inhibitor, IMP-1 inhibitor)
O=C(CSc1nc2cc(Cl)ccc2s1)NC1CCCc2ccccc21 (stereo unspecified)	none
CC(C)Cc1nnc(NC(=O)CCC(=O)Nc2ccc(Cl)cc2)s1	none
CCOC(=O)C(CC)Sc1nnc2c3cc(C)ccc3n(C)c2n1 (stereo unspecified)	VIM-2 inhibitor 9.4
O=[N+]([O-])c1ccc(-n2nncc2-c2ccc(Cl)cc2)cc1	none
Oc1ccccc1CNc1cnc2ccccc2c1	Neddylation inh active
CC1=C(C(=O)Nc2ccccc2C)C(c2ccccc2)NC(=O)N1 (stereo unspecified)	IMP-1 inhibitor 4.5
CNC(=O)NC(=O)CSc1nnc(-c2ccco2)n1Cc1ccccc1	none
O=[N+]([O-])c1ccccc1/C=C/C=N/Nc1nc(N2CCCCC2)nc(N2CCCCC2)n1	none
CC(C)c1nc2c(c(=O)c3ccccc3n2C)c(=O)n1-c1ccc(F)cc1	none
CCOC(=O)CSc1nnc2c3ccccc3n(CC)c2n1	VIM-2 inhibitor 7.9
Cc1ccc(Cn2c(=N)c(C(=O)NCc3ccco3)cc3c(=O)n4ccccc4nc32)cc1	Neddylation inh active
CC(=O)C1=C(O)C(=O)N(c2ccc(O)cc2)C1c1ccc(C)cc1 (stereo unspecified)	none
CCN1C(=O)[C@H]2[C@@H](c3ccc(-c4ccc(Cl)c(Cl)c4)cc3)N[C@@](C)(C(=O)OC)[C@H]2C1=O	none (no result: VIM-2 inhibitor, IMP-1 inhibitor)
CC(C)=CCOc1c2ccoc2cc2oc(=O)ccc12	PolyA inhibitor 53.5
COc1ccc(N/C=C/c2nc(SC)nnc2C)cc1	VIM-2 inhibitor 7.8
COc1cc(/C=C(/C(=O)c2cccs2)c2nc3ccccc3[nH]2)cc(OC)c1O	none
COc1ccc(CCCc2n[nH]c(=S)o2)c(C)c1	none
O=C(CCn1c(=O)c2cccn2c2cccnc21)NCc1cccc(Cl)c1	IMP-1 inhibitor 21.5
Cn1nnnc1SC1CC(=O)N(c2ccccc2)C1=O (stereo unspecified)	none
CC(C)CNC(=O)N[C@@H](CC(C)C)C(=O)O	none
COc1ccccc1-c1c(C)nn2c(N3CCC(C)CC3)cc(C)nc12	Neddylation inh active
CCCc1cc(=O)oc2cc(OCC(=O)Nc3ccc(S(N)(=O)=O)cc3)ccc12	IMP-1 inhibitor 15.3
CCN1CCN(c2ccc(NC(=O)c3ccc4c(c3)[nH]c(=O)n4Cc3ccc(OC)cc3)cc2)CC1	VIM-2 inhibitor 11.1
Cc1c(C(=O)N2CCCC2)sc(NC(=O)c2ccccc2)c1C#N	none
Cc1ccc(C(=O)N/C(=C\c2ccc(-c3ccc(Br)cc3)o2)C(=O)NCCCN(C)C)cc1	Neddylation inh active
